Our source for the Drug metabolism, Activity and fold induction values is ChEMBL document CHEMBL2021905, “Structure-activity relationship of novel menaquinone-4 analogues: modification of the side chain affects their biological activities” (J Med Chem, 2012).

SMILES strings stand for the structures.

Data set [1] has as its system MG-63. Description: Prodrug conversion in human MG63 cells assessed as formation of deuterium 2-methyl-3-((2E,6E,10E)-3,7,11,15-tetramethylhexadeca-2,6,10,14-tetraenyl)naphthalene-1,4-dione at 1 uM for 24 hrs by LC-APCI-MS/MS analysis. Type of data set: ADME, cell-based. The settings on record: mg-63, 24 h. The procedure, abridged:
(§1)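 MG-63 human osteosarcoma cells incubated with compound at a final 1.0 μM, 37 °C, 24 h. Cellular vitamin K compounds extracted with hexane. Converted menaquinone-4 and its epoxide quantified by LC-APCI-MS/MS. Three independent experiments; mean ± SD.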

Data set [2] has as its system MG-63. Description: Prodrug conversion in human MG63 cells assessed as formation of deuterium 1a-methyl-7a-((2E,6E,10E)-3,7,11,15-tetramethylhexadeca-2,6,10,14-tetraenyl)naphtho[2,3-b]oxirene-2,7(1aH,7aH)-dione at 1 uM for 24 hrs by LC-APCI-MS/MS analysis. The following applies: mg-63, 24 h. Type of data set: ADME, cell-based. The method, boiled down: as §1
The target of data set [3] is T1, Nuclear receptor subfamily 1 group I member 2 (Homo sapiens, UniProt O75469).
T1 sequence (O75469 whole entry): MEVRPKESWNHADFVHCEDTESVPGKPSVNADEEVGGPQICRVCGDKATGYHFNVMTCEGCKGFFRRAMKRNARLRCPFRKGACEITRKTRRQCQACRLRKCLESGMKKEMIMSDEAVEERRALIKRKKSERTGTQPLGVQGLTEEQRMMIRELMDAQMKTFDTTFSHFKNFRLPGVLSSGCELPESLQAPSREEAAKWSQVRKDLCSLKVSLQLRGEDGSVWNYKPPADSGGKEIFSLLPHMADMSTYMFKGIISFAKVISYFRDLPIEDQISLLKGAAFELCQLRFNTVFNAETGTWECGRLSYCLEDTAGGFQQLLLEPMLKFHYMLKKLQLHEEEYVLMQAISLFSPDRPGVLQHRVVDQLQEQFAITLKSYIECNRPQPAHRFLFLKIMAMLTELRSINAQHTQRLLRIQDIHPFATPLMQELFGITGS
Description: (§2) Induction of human SXR transcriptional activity expressed in human HepG2 cells coexpressing GAL4 at 5 X 10^-6 M after 48 hrs by luciferase reporter gene assay relative to vehicle-treated control. The class given is cell-based. The following applies: hepg2, 48 h, 5 µM. The procedure, abridged: (§3)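 HepG2 cells (2 × 10^5 per well), maintained in Eagle's modified medium with 10% FCS and 1% each penicillin/streptomycin, transfected with pM-SXR (GAL4 fusion), pGVP2-GAL2 reporter and pRL-CMV. 24 h after transfection, treated in fresh medium with compound or ethanol vehicle for 48 h. Dual-luciferase read-out, firefly normalized to Renilla. Three independent experiments; mean ± SD.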
(In a reporter assay the amount or activity of a reporter protein is the signal.)

Data set [4] concerns MG-63. Description: Prodrug conversion in human MG63 cells assessed as formation of MK-4 at 1 uM for 24 hrs by LC-APCI-MS/MS analysis. The settings on record: mg-63, 24 h. Type of data set: ADME, cell-based. The procedure, abridged:
as §1

The target of data set [5] is T2, SXR (nuclear receptor subfamily 1 group I member 2) (Homo sapiens, UniProt O75469).
T2 sequence (O75469 whole entry): T1 sequence (O75469 whole entry)
The description is as §2. Type of data set: cell-based. The settings on record: HepG2 cells expressing human SXR and GAL4, read-out: FC. The method, boiled down:
as §3

As to `[2H]c1c([2H])c([2H])c2c(c1[2H])C(=O)C(C/C=C(\C)CC/C=C(\C)CC/C=C/CCC=C(C)C)=C(C([2H])([2H])[2H])C2=O`, the Drug metabolism result in the data set with MG-63 [1], with MG-63 [2] and in the data set on MG-63 [4] was “Active” throughout. The result in data set [3] was Active.
For the molecule `[2H]c1c([2H])c([2H])c2c(c1[2H])C(=O)C(C/C=C(\C)CCCC(C)CCCC(C)CCC=C(C)C)=C(C([2H])([2H])[2H])C2=O` (centres undefined), the Activity result in data set [3] is reported as “Not Active”.
Take `[2H]c1c([2H])c([2H])c2c(c1[2H])C(=O)C(C/C=C(\C)CC/C=C/CC/C=C(\C)CCC=C(C)C)=C(C([2H])([2H])[2H])C2=O`: the Drug metabolism result in the data set on MG-63 [1], in the data set with MG-63 [2] and with MG-63 [4] was “Active” each time. In addition, the result in data set [3] was Active.
With `[2H]c1c([2H])c([2H])c2c(c1[2H])C(=O)C(C/C=C(\C)CC/C=C(\C)CC/C=C(\C)CCC=C(C)C)=C(C([2H])([2H])[2H])C2=O`, the fold induction at 48 h, 5 µM in data set [5] came to 7.
Consider `[2H]c1c([2H])c([2H])c2c(c1[2H])C(=O)C(C/C=C(\C)CC/C=C(\C)CC/C=C(\C)CC/C=C/C)=C(C([2H])([2H])[2H])C2=O`, for which the Drug metabolism entry in the data set with MG-63 [1], in the data set with MG-63 [2] and in the data set with MG-63 [4] was “Active” each time. Besides, the result in data set [3] was Active.
As for `[2H]c1c([2H])c([2H])c2c(c1[2H])C(=O)C(C/C=C(\C)CCCC(C)CC/C=C(\C)CCC=C(C)C)=C(C([2H])([2H])[2H])C2=O` (centres undefined), the outcome in data set [3] was Active.
For `[2H]c1c([2H])c([2H])c2c(c1[2H])C(=O)C(C/C=C(\C)CC([2H])([2H])/C=C(/CC/C=C(\C)CCC=C(C)C)C([2H])([2H])[2H])=C(C([2H])([2H])[2H])C2=O`, the Drug metabolism result in the data set on MG-63 [1], in the data set with MG-63 [2] and in the data set with MG-63 [4] was “Active” throughout.
Consider `[2H]c1c([2H])c([2H])c2c(c1[2H])C(=O)C(C/C=C/CC/C=C(\C)CC/C=C(\C)CCC=C(C)C)=C(C([2H])([2H])[2H])C2=O`, for which the Drug metabolism result in the data set with MG-63 [1], in the data set on MG-63 [2] and in the data set on MG-63 [4] was “Active” throughout. In data set [3], the result was Active.
Regarding `[2H]c1c([2H])c([2H])c2c(c1[2H])C(=O)C(CCC(C)CCCC(C)CCCC(C)CCCC(C)C)=C(C([2H])([2H])[2H])C2=O` (centres undefined), the Activity result in data set [3] was “Not Active”.
Still for that read-out and setting: the value for `[2H]c1c([2H])c([2H])c2c(c1[2H])C(=O)C(C/C=C(\C)CCCC(C)CCCC(C)CCCC(C)C)=C(C([2H])([2H])[2H])C2=O` (centres undefined) was “Not Active”.
